Results reported in ChEMBL document CHEMBL1795264, “Deglycobleomycin A6 analogues modified in the methylvalerate moiety” (Bioorg Med Chem, 2011).
Activity calls are given as the source filed them.

Key:
[1] = tested on: Nucleic Acid; assay: Induction of Escherichia coli [5'-32P]-end labeled 64-nucleotide hairpin DNA base pair of pBR322 DNA cleavage using bromophenol blue and xylene cyanol FF at 5 to 20 uM after 30 mins by phosphorimager analysis in presence of equimolar Fe2+; assay type: nucleic-acid assay
Procedure, shortened: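 64-nt hairpin DNA, 5'-32P-labelled with T4 polynucleotide kinase and purified on 16% polyacrylamide gel, 30,000 cpm, exposed to Fe2+ plus deglycoBLM in 50 mM Tris–HCl pH 8.0 at room temperature for 30 min. Dried, heated 90 °C 10 min in formamide loading buffer, then run on denaturing 16% polyacrylamide/7 M urea gel at 1800 V for 2.5 h.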

[2] = tested on: Nucleic Acid; assay: Induction of Escherichia coli supercoiled pBR322 DNA cleavage assessed as formation of linear form of DNA using bromophenol blue at 4 uM after 30 mins by agarose gel electrophoresis analysis in presence of equimolar Fe2+; assay type: nucleic-acid assay
[3] = tested on: Nucleic Acid; assay: Induction of Escherichia coli supercoiled pBR322 DNA cleavage assessed as formation of nicked DNA using bromophenol blue at 1 to 4 uM after 30 mins by agarose gel electrophoresis analysis in presence of equimolar Fe2+; assay type: nucleic-acid assay
[4] = tested on: Nucleic Acid; assay: Induction of Escherichia coli [5'-32P]-end labeled 158-base pair of pBR322 DNA cleavage using bromophenol blue and xylene cyanol FF at 1 to 10 uM after 30 mins by phosphorimager analysis in presence of equimolar Fe2+
[5] = tested on: Nucleic Acid; assay: Induction of Escherichia coli [5'-32P]-end labeled 158-base pair of pBR322 DNA cleavage at G12 site using bromophenol blue and xylene cyanol FF at 1 to 10 uM after 30 mins by phosphorimager analysis in presence of equimolar Fe2+; assay type: nucleic-acid assay
Procedure, shortened: (§1)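 158-bp pBR322 restriction fragment (HindIII cut, dephosphorylated, 5'-32P-labelled with T4 polynucleotide kinase, EcoRV cut), 30,000 cpm, treated with Fe2+ plus deglycoBLM in 50 mM Tris–HCl pH 8.0 at room temperature for 30 min. Supernatant removed under vacuum, pellet heated 90 °C 10 min in formamide loading buffer and chilled on ice before denaturing gel analysis.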

[6] = tested on: Nucleic Acid; assay: Induction of Escherichia coli [5'-32P]-end labeled 158-base pair of pBR322 DNA cleavage at A15 site using bromophenol blue and xylene cyanol FF at 1 to 10 uM after 30 mins by phosphorimager analysis in presence of equimolar Fe2+; assay type: nucleic-acid assay; procedure, shortened: as §1
[7] = tested on: Nucleic Acid; assay: Induction of Escherichia coli [5'-32P]-end labeled 158-base pair of pBR322 DNA cleavage at 5'-GT14-3' site using bromophenol blue and xylene cyanol FF at 1 to 10 uM after 30 mins by phosphorimager analysis in presence of equimolar Fe2+; assay type: nucleic-acid assay; procedure, shortened: as §1
[8] = tested on: Nucleic Acid; assay: Induction of Escherichia coli [5'-32P]-end labeled 158-base pair of pBR322 DNA cleavage at 5'-GT17-3' site using bromophenol blue and xylene cyanol FF at 1 to 10 uM after 30 mins by phosphorimager analysis in presence of equimolar Fe2+; assay type: nucleic-acid assay; procedure, shortened: as §1
[9] = tested on: Nucleic Acid; assay: Induction of Escherichia coli [5'-32P]-end labeled 158-base pair of pBR322 DNA cleavage at 5'-GT27-3' site using bromophenol blue and xylene cyanol FF at 1 to 10 uM after 30 mins by phosphorimager analysis in presence of equimolar Fe2+; assay type: nucleic-acid assay; procedure, shortened: as §1
[10] = tested on: Nucleic Acid; assay: Induction of Escherichia coli [5'-32P]-end labeled 158-base pair of pBR322 DNA cleavage at 5'-CG11-3' site using bromophenol blue and xylene cyanol FF at 1 to 10 uM after 30 mins by phosphorimager analysis in presence of equimolar Fe2+; assay type: nucleic-acid assay; procedure, shortened: as §1
[11] = tested on: Nucleic Acid; assay: Induction of Escherichia coli [5'-32P]-end labeled 158-base pair of pBR322 DNA cleavage at 5'-CG35-3' site using bromophenol blue and xylene cyanol FF at 1 to 10 uM after 30 mins by phosphorimager analysis in presence of equimolar Fe2+; assay type: nucleic-acid assay; procedure, shortened: as §1

Measured: Activity

Cc1c(N)nc([C@H](CC(N)=O)NC[C@H](N)C(N)=O)nc1C(=O)N[C@@H](Cc1c[nH]cn1)C(=O)N[C@H](Cc1ccccc1)[C@@H](O)[C@H](C)C(=O)N[C@H](C(=O)NCCc1nc(-c2nc(C(=O)NCCCNCCCCNCCCN)cs2)cs1)[C@@H](C)O
active: [1] | [2] | [3] | [4]
inactive: [5] | [6]

Cc1c(N)nc([C@H](CC(N)=O)NC[C@H](N)C(N)=O)nc1C(=O)N[C@@H](Cc1c[nH]cn1)C(=O)N[C@H](CC(C)C)[C@@H](O)[C@H](CC(C)C)C(=O)N[C@H](C(=O)NCCc1nc(-c2nc(C(=O)NCCCNCCCCNCCCN)cs2)cs1)[C@@H](C)O
active: [1] | [2] | [3] | [4]
inactive: [5] | [6]

CC[C@@H](C)C(NC(=O)[C@H](Cc1c[nH]cn1)NC(=O)c1nc([C@H](CC(N)=O)NC[C@H](N)C(N)=O)nc(N)c1C)[C@@H](O)[C@H](C)C(=O)N[C@H](C(=O)NCCc1nc(-c2nc(C(=O)NCCCNCCCCNCCCN)cs2)cs1)[C@@H](C)O (single isomer, unassigned)
not listed: [2] | [4]
active: all other assays above

Cc1c(N)nc([C@H](CC(N)=O)NC[C@H](N)C(N)=O)nc1C(=O)N[C@@H](Cc1c[nH]cn1)C(=O)N[C@H](CC1CCCCC1)[C@@H](O)[C@H](C)C(=O)N[C@H](C(=O)NCCc1nc(-c2nc(C(=O)NCCCNCCCCNCCCN)cs2)cs1)[C@@H](C)O
active: [1] | [2] | [3] | [4]
inactive: [5] | [6]

Cc1c(N)nc([C@H](CC(N)=O)NC[C@H](N)C(N)=O)nc1C(=O)N[C@@H](Cc1c[nH]cn1)C(=O)N[C@@H]([C@@H](O)[C@H](C)C(=O)N[C@H](C(=O)NCCc1nc(-c2nc(C(=O)NCCCNCCCCNCCCN)cs2)cs1)[C@@H](C)O)C(C)(C)C
not listed: [2] | [4] | [5] | [6]
active: all other assays above

Cc1c(N)nc([C@H](CC(N)=O)NC[C@H](N)C(N)=O)nc1C(=O)N[C@@H](Cc1c[nH]cn1)C(=O)N[C@H](C)[C@@H](O)[C@H](Cc1ccccc1)C(=O)N[C@H](C(=O)NCCc1nc(-c2nc(C(=O)NCCCNCCCCNCCCN)cs2)cs1)[C@@H](C)O
inactive: [5] | [6]
active: [1] | [2] | [3] | [4]

Cc1c(N)nc([C@H](CC(N)=O)NC[C@H](N)C(N)=O)nc1C(=O)N[C@@H](Cc1c[nH]cn1)C(=O)N[C@H](C)[C@@H](O)[C@H](CC(C)C)C(=O)N[C@H](C(=O)NCCc1nc(-c2nc(C(=O)NCCCNCCCCNCCCN)cs2)cs1)[C@@H](C)O
inactive: [5] | [6]
active: [1] | [2] | [3] | [4]

Cc1c(N)nc([C@H](CC(N)=O)NC[C@H](N)C(N)=O)nc1C(=O)N[C@@H](Cc1c[nH]cn1)C(=O)N[C@H](C)[C@@H](O)[C@H](C)C(=O)N[C@H](C(=O)NCCc1nc(-c2nc(C(=O)NCCCNCCCCN)cs2)cs1)[C@@H](C)O
active: [1] | [3]

CCCC[C@H](C(=O)N[C@H](C(=O)NCCc1nc(-c2nc(C(=O)NCCCNCCCCNCCCN)cs2)cs1)[C@@H](C)O)[C@H](O)[C@@H](C)NC(=O)[C@H](Cc1c[nH]cn1)NC(=O)c1nc([C@H](CC(N)=O)NC[C@H](N)C(N)=O)nc(N)c1C
inactive: [5] | [6]
active: [1] | [2] | [3] | [4]

Cc1ccccc1C[C@@H](NC(=O)[C@H](Cc1c[nH]cn1)NC(=O)c1nc([C@H](CC(N)=O)NC[C@H](N)C(N)=O)nc(N)c1C)[C@@H](O)[C@H](C)C(=O)N[C@H](C(=O)NCCc1nc(-c2nc(C(=O)NCCCNCCCCNCCCN)cs2)cs1)[C@@H](C)O
active: [1] | [3] | [4]
inactive: [5] | [6]

Cc1c(N)nc([C@H](CC(N)=O)NC[C@H](N)C(N)=O)nc1C(=O)N[C@@H](Cc1c[nH]cn1)C(=O)N[C@H](Cc1ccccc1Br)[C@@H](O)[C@H](C)C(=O)N[C@H](C(=O)NCCc1nc(-c2nc(C(=O)NCCCNCCCCNCCCN)cs2)cs1)[C@@H](C)O
inactive: [5] | [6]
active: [1] | [2] | [3] | [4]

Cc1c(N)nc([C@H](CC(N)=O)NC[C@H](N)C(N)=O)nc1C(=O)N[C@@H](Cc1c[nH]cn1)C(=O)N[C@H](CC(C)C)[C@@H](O)[C@H](C)C(=O)N[C@H](C(=O)NCCc1nc(-c2nc(C(=O)NCCCNCCCCNCCCN)cs2)cs1)[C@@H](C)O
not listed: [2] | [4] | [5] | [6]
active: all other assays above
